Results as given in ChEMBL document CHEMBL1165965, “Synthesis and structure-activity relationships of 1,2,3,4-tetrahydropyrido[2,3-b]pyrazines as potent and selective inhibitors of the anaplastic lymphoma kinase” (Bioorg Med Chem, 2010).

Key:
[1] = system: Epidermal growth factor receptor (Homo sapiens), P00533 [L858R,T790M]; experiment: Inhibition of EGFR L858R, T790M mutant at 1 uM; type: protein assay
[2] = target: Casein kinase I isoform delta (Homo sapiens) (UniProt P48730); experiment: Inhibition of CSNK1D at 1 uM
Chain of Casein kinase I isoform delta (Homo sapiens) (P48730 whole entry, looked up, canonical isoform): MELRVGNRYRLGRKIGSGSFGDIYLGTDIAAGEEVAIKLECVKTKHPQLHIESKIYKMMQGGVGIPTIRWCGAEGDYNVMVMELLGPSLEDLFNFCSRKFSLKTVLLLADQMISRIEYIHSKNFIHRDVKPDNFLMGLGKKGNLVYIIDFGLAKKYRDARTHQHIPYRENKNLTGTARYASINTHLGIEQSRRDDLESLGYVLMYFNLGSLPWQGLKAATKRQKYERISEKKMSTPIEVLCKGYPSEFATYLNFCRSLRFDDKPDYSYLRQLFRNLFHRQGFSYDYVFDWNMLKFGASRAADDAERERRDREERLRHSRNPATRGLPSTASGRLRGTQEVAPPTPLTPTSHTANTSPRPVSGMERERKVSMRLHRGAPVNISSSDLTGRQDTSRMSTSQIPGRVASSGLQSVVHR
In short: (§1)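 Single-concentration screen using Ambit Bioscience KINOMEscan technology across a panel of 250–400 kinases. Per-kinase inhibition from this screen was summarized as S(90), the fraction of kinases inhibited by more than 90%.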

[3] = target: Cyclin-dependent kinase-like 3 (Homo sapiens) (UniProt Q8IVW4); experiment: Inhibition of CDKL3 at 1 uM
[4] = target: Calcium/calmodulin-dependent protein kinase kinase 2 (Homo sapiens) (UniProt Q96RR4); experiment: Inhibition of CAMKK2 at 1 uM
In short: (§2)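 Ambit KINOMEscan screen at a single concentration across a 250–400 kinase panel, recorded as percent inhibition. Selectivity was expressed as S(90), the fraction of kinases inhibited >90%.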

[5] = target: LIM domain kinase 2 (Homo sapiens) (UniProt P53671); experiment: Inhibition of LIMK2 at 1 uM
In short: (§3)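 Single-concentration screen on the Ambit KINOMEscan platform, run against a panel of 250–400 kinases. Per-kinase inhibition was also summarized as S(90), the fraction of kinases inhibited by more than 90%.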

[6] = target: T1, Receptor-interacting serine/threonine-protein kinase 4 (Homo sapiens) (UniProt P57078); experiment: Inhibition of RIPK4 at 1 uM
T1 sequence (whole entry): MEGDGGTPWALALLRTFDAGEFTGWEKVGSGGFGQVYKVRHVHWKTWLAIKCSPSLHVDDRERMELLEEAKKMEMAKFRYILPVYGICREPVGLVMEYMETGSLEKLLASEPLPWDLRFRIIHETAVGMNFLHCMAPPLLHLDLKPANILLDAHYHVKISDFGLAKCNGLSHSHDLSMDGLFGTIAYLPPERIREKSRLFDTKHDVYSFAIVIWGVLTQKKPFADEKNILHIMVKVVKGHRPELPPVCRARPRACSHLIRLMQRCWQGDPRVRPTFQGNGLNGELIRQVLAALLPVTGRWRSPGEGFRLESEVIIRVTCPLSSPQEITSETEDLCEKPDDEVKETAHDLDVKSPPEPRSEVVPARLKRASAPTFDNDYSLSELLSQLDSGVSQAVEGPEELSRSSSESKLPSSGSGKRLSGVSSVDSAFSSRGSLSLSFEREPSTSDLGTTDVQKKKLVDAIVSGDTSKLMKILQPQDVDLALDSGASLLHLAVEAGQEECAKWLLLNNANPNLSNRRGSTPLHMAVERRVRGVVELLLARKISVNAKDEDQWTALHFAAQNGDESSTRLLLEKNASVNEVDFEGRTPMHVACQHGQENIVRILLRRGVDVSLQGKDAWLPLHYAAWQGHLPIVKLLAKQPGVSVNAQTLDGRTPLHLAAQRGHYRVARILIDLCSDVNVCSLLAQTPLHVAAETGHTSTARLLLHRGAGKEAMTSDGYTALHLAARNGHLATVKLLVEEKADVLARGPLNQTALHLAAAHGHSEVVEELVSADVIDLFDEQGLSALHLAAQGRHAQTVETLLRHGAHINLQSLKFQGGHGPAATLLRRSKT

[7] = target: T2, NUAK family SNF1-like kinase 2 (Homo sapiens) (UniProt Q9H093); experiment: Inhibition of SNARK at 1 uM
T2 sequence (whole entry): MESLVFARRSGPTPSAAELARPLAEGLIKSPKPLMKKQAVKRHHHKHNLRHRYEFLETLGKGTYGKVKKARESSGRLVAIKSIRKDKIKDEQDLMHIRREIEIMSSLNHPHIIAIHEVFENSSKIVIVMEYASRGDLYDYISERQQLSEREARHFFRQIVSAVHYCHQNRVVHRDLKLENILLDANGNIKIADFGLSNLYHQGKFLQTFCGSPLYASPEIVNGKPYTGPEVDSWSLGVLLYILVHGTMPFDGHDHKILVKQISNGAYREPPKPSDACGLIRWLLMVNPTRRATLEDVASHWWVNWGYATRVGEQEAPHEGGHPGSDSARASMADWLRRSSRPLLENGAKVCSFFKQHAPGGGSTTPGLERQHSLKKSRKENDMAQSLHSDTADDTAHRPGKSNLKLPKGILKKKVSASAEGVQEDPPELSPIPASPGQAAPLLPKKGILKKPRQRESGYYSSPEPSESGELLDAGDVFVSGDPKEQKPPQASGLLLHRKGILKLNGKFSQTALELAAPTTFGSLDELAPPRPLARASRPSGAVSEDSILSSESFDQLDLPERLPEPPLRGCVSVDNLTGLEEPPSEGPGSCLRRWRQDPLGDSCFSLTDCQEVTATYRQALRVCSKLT

[8] = target: Myosin light chain kinase, smooth muscle (Homo sapiens) (UniProt Q15746); experiment: Inhibition of MLCK at 1 uM
[9] = target: ALK tyrosine kinase receptor (Homo sapiens, UniProt Q9UM73); experiment: Inhibition of ALK at 1 uM
[10] = target: Glycogen synthase kinase-3 beta (Homo sapiens) (UniProt P49841); experiment: Inhibition of GSK3B at 1 uM; in short: as §3
Chain of Glycogen synthase kinase-3 beta (Homo sapiens) (P49841 whole entry, looked up): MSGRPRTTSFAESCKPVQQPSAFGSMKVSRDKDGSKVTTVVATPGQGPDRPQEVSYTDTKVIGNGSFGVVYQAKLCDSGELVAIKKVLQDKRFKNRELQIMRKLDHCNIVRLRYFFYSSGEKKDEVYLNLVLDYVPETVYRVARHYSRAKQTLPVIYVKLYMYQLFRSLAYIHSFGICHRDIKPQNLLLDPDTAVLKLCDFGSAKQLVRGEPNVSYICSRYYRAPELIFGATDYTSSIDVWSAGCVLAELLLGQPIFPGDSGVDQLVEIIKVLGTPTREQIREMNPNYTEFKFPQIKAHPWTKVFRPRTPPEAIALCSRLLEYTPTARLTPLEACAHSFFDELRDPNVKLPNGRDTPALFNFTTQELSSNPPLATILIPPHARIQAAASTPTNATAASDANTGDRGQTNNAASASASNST

[11] = target: Serine/threonine-protein kinase MARK1 (Homo sapiens) (UniProt Q9P0L2); experiment: Inhibition of MARK1 at 1 uM
In short: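 Kinase-panel screen using KINOMEscan technology, with 250–400 kinases per panel. Each compound was tested at a single concentration, and inhibition of each kinase was recorded. Selectivity was summarised as S(90), the fraction of kinases inhibited by more than 90%.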

[12] = target: Serine/threonine-protein kinase tousled-like 2 (Homo sapiens) (UniProt Q86UE8); experiment: Inhibition of TLK2 at 1 uM
[13] = target: Ephrin type-A receptor 4 (Homo sapiens) (UniProt P54764); experiment: Inhibition of EPHA4 at 1 uM; in short: as §1
Chain of Ephrin type-A receptor 4 (Homo sapiens) (P54764 whole entry): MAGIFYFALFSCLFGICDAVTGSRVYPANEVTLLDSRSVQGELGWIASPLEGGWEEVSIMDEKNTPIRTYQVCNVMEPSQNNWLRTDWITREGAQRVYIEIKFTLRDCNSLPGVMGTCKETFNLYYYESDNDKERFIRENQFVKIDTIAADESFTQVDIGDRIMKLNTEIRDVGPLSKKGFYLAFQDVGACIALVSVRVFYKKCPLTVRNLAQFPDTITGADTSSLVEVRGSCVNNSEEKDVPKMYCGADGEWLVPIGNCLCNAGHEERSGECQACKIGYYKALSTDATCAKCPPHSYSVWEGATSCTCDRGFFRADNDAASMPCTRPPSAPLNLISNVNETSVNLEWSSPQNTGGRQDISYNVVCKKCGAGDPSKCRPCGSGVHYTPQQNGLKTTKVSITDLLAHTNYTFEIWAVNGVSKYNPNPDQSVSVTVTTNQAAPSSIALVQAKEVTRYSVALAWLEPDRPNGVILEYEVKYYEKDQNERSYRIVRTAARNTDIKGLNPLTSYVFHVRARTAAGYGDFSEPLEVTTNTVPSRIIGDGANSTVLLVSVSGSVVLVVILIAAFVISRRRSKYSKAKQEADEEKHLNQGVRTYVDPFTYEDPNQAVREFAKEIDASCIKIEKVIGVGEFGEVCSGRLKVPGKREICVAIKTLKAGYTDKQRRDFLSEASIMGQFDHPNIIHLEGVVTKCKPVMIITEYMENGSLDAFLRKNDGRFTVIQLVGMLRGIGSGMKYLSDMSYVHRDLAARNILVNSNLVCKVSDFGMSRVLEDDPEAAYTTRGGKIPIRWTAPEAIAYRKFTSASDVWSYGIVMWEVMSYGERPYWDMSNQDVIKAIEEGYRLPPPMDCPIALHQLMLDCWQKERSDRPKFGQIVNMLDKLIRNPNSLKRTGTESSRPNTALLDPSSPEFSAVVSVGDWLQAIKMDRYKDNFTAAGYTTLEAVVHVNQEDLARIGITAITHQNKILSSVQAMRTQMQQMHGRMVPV

[14] = target: Myosin-IIIa (Homo sapiens) (UniProt Q8NEV4); experiment: Inhibition of MYO3A at 1 uM
Chain of Myosin-IIIa (Homo sapiens) (Q8NEV4 whole entry): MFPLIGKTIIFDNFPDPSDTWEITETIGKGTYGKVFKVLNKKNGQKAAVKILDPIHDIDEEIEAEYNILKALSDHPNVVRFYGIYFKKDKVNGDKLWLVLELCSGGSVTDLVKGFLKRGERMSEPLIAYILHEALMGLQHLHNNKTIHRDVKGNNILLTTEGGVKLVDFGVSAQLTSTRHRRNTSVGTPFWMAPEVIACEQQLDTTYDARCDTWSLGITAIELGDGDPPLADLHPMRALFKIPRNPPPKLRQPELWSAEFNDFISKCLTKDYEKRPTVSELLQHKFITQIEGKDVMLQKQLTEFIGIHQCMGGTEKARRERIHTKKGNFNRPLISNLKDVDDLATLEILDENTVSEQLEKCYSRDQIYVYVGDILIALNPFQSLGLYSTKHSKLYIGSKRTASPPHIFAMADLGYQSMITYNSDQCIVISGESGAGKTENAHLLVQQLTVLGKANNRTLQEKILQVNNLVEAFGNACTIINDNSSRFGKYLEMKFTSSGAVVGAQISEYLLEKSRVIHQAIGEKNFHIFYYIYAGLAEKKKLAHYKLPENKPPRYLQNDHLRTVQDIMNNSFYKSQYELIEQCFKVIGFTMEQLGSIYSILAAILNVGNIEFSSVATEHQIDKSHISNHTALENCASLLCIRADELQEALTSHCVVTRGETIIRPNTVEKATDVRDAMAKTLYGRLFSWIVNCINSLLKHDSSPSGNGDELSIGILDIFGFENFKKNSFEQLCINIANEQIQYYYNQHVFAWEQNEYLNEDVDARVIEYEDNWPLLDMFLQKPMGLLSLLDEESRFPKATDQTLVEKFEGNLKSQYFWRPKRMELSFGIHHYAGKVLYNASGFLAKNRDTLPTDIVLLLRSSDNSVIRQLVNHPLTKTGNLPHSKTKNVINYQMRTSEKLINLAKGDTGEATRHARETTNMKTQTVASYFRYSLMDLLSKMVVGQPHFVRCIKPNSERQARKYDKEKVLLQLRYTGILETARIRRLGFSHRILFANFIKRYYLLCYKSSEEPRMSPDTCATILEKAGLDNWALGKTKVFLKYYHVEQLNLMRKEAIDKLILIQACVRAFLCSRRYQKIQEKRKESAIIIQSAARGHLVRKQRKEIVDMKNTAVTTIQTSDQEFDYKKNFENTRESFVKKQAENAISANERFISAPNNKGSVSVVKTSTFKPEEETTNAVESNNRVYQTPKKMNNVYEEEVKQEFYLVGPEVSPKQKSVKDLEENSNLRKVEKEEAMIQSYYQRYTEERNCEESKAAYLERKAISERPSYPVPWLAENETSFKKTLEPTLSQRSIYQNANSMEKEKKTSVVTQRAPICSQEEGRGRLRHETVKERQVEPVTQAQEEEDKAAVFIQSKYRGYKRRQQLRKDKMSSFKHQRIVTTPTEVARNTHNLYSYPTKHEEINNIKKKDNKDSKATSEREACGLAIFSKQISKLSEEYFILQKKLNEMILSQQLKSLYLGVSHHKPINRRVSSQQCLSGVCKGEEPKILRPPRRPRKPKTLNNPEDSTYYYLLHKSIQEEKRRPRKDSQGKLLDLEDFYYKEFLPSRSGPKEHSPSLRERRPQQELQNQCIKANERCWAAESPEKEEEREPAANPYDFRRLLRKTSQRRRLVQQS

[15] = system: Tyrosine-protein kinase ABL1 (Homo sapiens), P00519 [Q252H]; experiment: Inhibition of ABL1 Q252H mutant at 1 uM; in short: as §2
[16] = target: Myosin light chain kinase 2, skeletal/cardiac muscle (Homo sapiens) (UniProt Q9H1R3); experiment: Inhibition of MYLK2 at 1 uM
[17] = system: Epidermal growth factor receptor (Homo sapiens), P00533 [L861Q]; experiment: Inhibition of EGFR L861Q mutant at 1 uM; type: protein assay; in short: as §1
Chain of Epidermal growth factor receptor (Homo sapiens), P00533 [L861Q] (P00533 whole entry L861Q): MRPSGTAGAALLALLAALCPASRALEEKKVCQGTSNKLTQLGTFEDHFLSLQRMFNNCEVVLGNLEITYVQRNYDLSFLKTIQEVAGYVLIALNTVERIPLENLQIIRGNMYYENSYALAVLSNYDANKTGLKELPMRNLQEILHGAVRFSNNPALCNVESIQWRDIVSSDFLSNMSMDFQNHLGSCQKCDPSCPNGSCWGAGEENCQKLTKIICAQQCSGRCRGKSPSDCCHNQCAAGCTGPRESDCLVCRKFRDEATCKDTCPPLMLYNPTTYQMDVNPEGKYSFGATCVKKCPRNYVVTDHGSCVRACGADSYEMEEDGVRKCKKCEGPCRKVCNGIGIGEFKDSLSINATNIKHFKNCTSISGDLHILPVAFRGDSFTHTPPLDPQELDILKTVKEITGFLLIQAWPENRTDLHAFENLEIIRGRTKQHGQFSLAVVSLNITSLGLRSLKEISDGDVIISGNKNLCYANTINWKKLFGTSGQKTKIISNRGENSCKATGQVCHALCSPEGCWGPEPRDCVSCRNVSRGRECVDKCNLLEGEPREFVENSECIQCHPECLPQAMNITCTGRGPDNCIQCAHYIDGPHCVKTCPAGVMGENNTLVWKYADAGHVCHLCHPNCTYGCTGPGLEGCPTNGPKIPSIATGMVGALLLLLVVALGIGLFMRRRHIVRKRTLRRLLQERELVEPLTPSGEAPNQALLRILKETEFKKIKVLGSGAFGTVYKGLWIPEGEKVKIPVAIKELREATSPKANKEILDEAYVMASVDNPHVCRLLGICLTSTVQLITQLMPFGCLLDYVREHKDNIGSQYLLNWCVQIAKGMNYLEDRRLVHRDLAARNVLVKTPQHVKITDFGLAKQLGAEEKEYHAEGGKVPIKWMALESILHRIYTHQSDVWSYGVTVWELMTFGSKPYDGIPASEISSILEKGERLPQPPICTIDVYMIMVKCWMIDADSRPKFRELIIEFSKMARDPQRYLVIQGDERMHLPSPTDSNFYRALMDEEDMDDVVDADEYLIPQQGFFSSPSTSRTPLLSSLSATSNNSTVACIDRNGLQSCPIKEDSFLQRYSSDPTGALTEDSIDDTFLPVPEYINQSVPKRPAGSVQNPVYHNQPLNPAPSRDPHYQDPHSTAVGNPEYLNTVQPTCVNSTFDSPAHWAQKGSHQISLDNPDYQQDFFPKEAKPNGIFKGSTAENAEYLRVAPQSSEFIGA

[18] = target: Dual specificity mitogen-activated protein kinase kinase 2 (Homo sapiens) (UniProt P36507); experiment: Inhibition of MEK2 at 1 uM
[19] = target: Casein kinase I isoform gamma-1 (Homo sapiens) (UniProt Q9HCP0); experiment: Inhibition of CSNK1G1 at 1 uM; in short: as §1
Chain of Casein kinase I isoform gamma-1 (Homo sapiens) (Q9HCP0 whole entry, looked up, canonical isoform): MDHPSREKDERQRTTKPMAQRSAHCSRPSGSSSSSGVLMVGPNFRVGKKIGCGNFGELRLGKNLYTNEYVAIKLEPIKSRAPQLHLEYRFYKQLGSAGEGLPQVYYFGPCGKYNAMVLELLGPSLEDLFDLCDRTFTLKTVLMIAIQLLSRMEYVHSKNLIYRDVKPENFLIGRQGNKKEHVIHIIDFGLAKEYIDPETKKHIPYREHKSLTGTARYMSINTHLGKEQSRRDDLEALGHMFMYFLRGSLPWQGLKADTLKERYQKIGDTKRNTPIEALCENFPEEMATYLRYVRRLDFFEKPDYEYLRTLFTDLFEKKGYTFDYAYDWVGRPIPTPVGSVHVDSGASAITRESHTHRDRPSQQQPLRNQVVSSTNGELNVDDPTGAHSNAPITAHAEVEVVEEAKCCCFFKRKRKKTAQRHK

[20] = system: Epidermal growth factor receptor (Homo sapiens), P00533 [L858R]; experiment: Inhibition of EGFR L858R mutant at 1 uM; type: protein assay; in short: as §1

inhibition [1] [%] | inhibition [2] [%] | inhibition [3] [%] | inhibition [4] [%] | inhibition [5] [%] | inhibition [6] [%] | inhibition [7] [%] | inhibition [8] [%] | inhibition [9] [%] | inhibition [10] [%] | inhibition [11] [%] | inhibition [12] [%] | inhibition [13] [%] | inhibition [14] [%] | inhibition [15] [%] | inhibition [16] [%] | inhibition [17] [%] | inhibition [18] [%] | inhibition [19] [%] | inhibition [20] [%] | Compound
< 50 | < 50 | < 50 | < 50 | < 50 | < 50 | 81 | < 50 | 98 | < 50 | < 50 | < 50 | < 50 | < 50 | < 50 | < 50 | < 50 | < 50 | < 50 | < 50 | CN1CCN(c2ccc(-c3cnc4c(c3)N(Cc3cc(Cl)ccc3Cl)CCN4)cn2)CC1
< 50 | < 50 | < 50 | < 50 | < 50 | < 50 | 85 | < 50 | 98 | < 50 | < 50 | < 50 | < 50 | < 50 | < 50 | < 50 | < 50 | < 50 | < 50 | < 50 | CN1CCN(c2ccc(-c3cnc4c(c3)N(Cc3cc(Cl)ccc3C(F)(F)F)CCN4)cn2)CC1
 | < 50 |  | < 50 | < 50 |  |  |  | 85.6 | < 50 | < 50 | < 50 | < 50 |  | < 50 | < 50 | < 50 |  | < 50 | < 50 | COC1CCN(C(=O)c2ccc(-c3cnc4c(c3)N(Cc3cc(Cl)ccc3C(F)(F)F)CCN4)cc2)CC1
 | < 50 |  | < 50 | < 50 |  |  |  | < 50 | < 50 | < 50 | < 50 | < 50 |  | < 50 | < 50 | < 50 |  | < 50 | < 50 | O=C(c1ccc(-c2cnc3c(c2)N(Cc2cc(Cl)ccc2C(F)(F)F)CCN3)cc1)N1CCCCC1
< 50 | < 50 | < 50 | < 50 | < 50 | < 50 | 93 | < 50 | 99 | < 50 | < 50 | < 50 | < 50 | < 50 | < 50 | < 50 | < 50 | < 50 | < 50 | < 50 | FC(F)(F)c1ccc(Cl)cc1CN1CCNc2ncc(-c3ccnc(N4CCNCC4)c3)cc21
< 50 | < 50 | < 50 | < 50 | < 50 | < 50 | 71 | < 50 | 98 | < 50 | < 50 | < 50 | < 50 | < 50 | < 50 | < 50 | < 50 | < 50 | < 50 | < 50 | CC(=O)N1CCN(c2cc(-c3cnc4c(c3)N(Cc3cc(Cl)ccc3C(F)(F)F)CCN4)ccn2)CC1
 | < 50 |  | < 50 | < 50 |  |  |  | < 50 | < 50 | < 50 | < 50 | < 50 |  | < 50 | < 50 | < 50 |  | < 50 | < 50 | O=C(O)c1ccc(-c2cnc3c(c2)N(Cc2cc(Cl)ccc2C(F)(F)F)CCN3)cc1
 | < 50 |  | < 50 | < 50 |  |  |  | 83.4 | < 50 | < 50 | < 50 | < 50 |  | 63 | < 50 | < 50 |  | < 50 | < 50 | O=C(c1ccc(-c2cnc3c(c2)N(Cc2cc(Cl)ccc2C(F)(F)F)CCN3)cc1)N1CCC(N2CCCC2)CC1
< 50 | < 50 | < 50 | < 50 | < 50 | < 50 | 90 | < 50 | 97 | < 50 | < 50 | < 50 | < 50 | < 50 | 72 | < 50 | < 50 | < 50 | < 50 | < 50 | CN1CCN(c2ccc(-c3cnc4c(c3)N(Cc3c(F)ccc(F)c3Cl)CCN4)cn2)CC1
< 50 | < 50 | < 50 | < 50 | < 50 | < 50 | 90 | < 50 | 96.7 | < 50 | < 50 | < 50 | < 50 | < 50 | < 50 | < 50 | < 50 | < 50 | < 50 | < 50 | CN1CCN(c2ccc(-c3cnc4c(c3)N(Cc3cc(F)ccc3F)CCN4)cn2)CC1
